Source: ChEMBL document CHEMBL3861962 (Eur J Med Chem, 2016)

Columns and labels:
Cytochrome P450 2D6 = Cytochrome P450 2D6 (Homo sapiens, UniProt P10635); experiment: Drug metabolism assessed as human recombinant CYP2D6-mediated metabolite formation by measuring parent compound remaining at 5 uM in presence of NADPH after 30 mins by LC-MS/MS analysis; assay type: ADME; settings: recombinant enzyme, 0.5 h
Method in brief: (§1)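 Substrate at 5 μM final in 100 mM potassium phosphate, pH 7.4, incubated with human liver microsomes or baculovirus-expressed recombinant CYP3A4, 2D6 or 2C9. Reaction started with 1 mM NADPH and run 0, 15 and 30 min at 37 °C. Stopped with ice-cold acetonitrile containing labetalol internal standard, then centrifuged. Supernatant analysed by LC-MS/MS on a C18 column at 40 °C. Blank was enzyme without substrate.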

[1] = biological target: T1, Endothelin receptor type B (Homo sapiens) (UniProt P24530); experiment: Antagonist activity at human recombinant ETB expressed in CHOK1 cells assessed as inhibition of endothelin-1-mediated Ca2+ mobilization at 100 nM by fluorimetric method relative to control; assay type: functional, cell-based; settings: CHO-K1
T1 sequence (whole entry): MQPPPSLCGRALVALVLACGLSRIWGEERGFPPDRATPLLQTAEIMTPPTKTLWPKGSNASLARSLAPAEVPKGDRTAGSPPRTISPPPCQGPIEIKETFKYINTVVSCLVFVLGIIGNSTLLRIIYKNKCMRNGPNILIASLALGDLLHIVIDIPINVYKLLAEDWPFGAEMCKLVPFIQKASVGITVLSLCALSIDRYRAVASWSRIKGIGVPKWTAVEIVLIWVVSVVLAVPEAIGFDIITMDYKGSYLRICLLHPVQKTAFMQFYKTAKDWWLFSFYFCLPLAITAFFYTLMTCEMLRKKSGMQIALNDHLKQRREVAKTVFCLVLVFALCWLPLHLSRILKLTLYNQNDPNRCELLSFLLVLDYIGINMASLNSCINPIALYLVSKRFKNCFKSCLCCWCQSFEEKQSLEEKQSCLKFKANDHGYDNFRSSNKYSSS
Method in brief: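 ETB functional assay run by Cerep in human recombinant CHO-k1 cells at 22 °C with fluorimetric read-out. Test solutions were 1, 10, 100 and 1000 nM. Agonist response is given as % of the control response to 100 nM endothelin-1. For antagonist mode, inhibition is given as % of the control endothelin-1 agonist response, with BQ-788 as reference antagonist.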

[2] = Drug metabolism in human liver microsomes assessed as formation of N-(6-(2-hydroxyethoxy)-5-(2-hydroxyphenoxy)-2,2'-bipyrimidin-4-yl)-4-(perfluoropropan-2-yl)benzenesulfonamide at 5 uM in presence of NADPH after 30 mins by LC-MS/MS analysis; assay type: ADME; settings: 0.5 h; method in brief: as §1
[3] = Drug metabolism in human liver microsomes assessed as formation of OH-substituted O-demethyl-4-(1,1,1,2,3,3,3-Heptafluoropropan-2-yl)-N-(6-(2-hydroxyethoxy)-5-(2-methoxyphenoxy)-2,2'-bipyrimidin-4-yl)benzenesulfonamide at 5 uM in presence of NADPH after 30 mins by LC-MS/MS analysis; assay type: ADME; settings: 0.5 h
Method in brief: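 Pooled human liver microsomes in 100 mM potassium phosphate, pH 7.4, with test compound at 5 μM final. Reaction started with 1 mM NADPH (final) and run at 37 °C in a shaking water bath for 0, 15 and 30 min. Stopped with an equal volume of ice-cold acetonitrile containing 0.6 μM labetalol as internal standard. Protein was spun out and the supernatant analysed by LC-MS/MS. Blank had no compound.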

Cytochrome P450 3A4 [4] = biological target: T2, Cytochrome P450 3A4 (Homo sapiens, UniProt P08684); experiment: Drug metabolism assessed as human recombinant CYP3A4-mediated formation of OH-substituted O-demethyl-4-(1,1,1,2,3,3,3-Heptafluoropropan-2-yl)-N-(6-(2-hydroxyethoxy)-5-(2-methoxyphenoxy)-2,2'-bipyrimidin-4-yl)benzenesulfonamide at 5 uM in presence of NADPH after 30 mins by LC-MS/MS analysis; assay type: ADME; settings: recombinant enzyme, 0.5 h; method in brief: as §1
T2 sequence (P08684 whole entry): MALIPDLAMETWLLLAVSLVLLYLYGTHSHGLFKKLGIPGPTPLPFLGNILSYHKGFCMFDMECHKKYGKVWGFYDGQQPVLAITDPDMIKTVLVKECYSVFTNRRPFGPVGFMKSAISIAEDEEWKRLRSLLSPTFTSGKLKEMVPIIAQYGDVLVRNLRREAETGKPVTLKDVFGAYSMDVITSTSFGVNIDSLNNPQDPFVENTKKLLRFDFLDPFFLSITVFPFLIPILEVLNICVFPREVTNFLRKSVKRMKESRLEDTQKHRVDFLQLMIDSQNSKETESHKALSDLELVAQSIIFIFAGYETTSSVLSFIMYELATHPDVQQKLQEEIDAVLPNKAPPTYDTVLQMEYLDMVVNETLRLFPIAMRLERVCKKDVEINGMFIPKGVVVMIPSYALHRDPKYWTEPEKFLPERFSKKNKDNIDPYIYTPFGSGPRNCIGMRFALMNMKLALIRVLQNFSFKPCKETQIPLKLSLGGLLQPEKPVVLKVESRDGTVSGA

Cytochrome P450 3A4 [5] = biological target: T2, Cytochrome P450 3A4; experiment: Drug metabolism assessed as human recombinant CYP3A4-mediated formation of N-(6-(2-hydroxyethoxy)-5-(2-hydroxyphenoxy)-2,2'-bipyrimidin-4-yl)-4-(perfluoropropan-2-yl)benzenesulfonamide at 5 uM in presence of NADPH after 30 mins by LC-MS/MS analysis; assay type: ADME; settings: recombinant enzyme, 0.5 h; method in brief: as §1
Endothelin-1 receptor = biological target: T3, Endothelin-1 receptor (Homo sapiens, UniProt P25101); experiment: Antagonist activity at ETA receptor in human SKNMC cells assessed as inhibition of endothelin-1-induced Ca2+ mobilization by fluorimetric method
T3 sequence (P25101 whole entry): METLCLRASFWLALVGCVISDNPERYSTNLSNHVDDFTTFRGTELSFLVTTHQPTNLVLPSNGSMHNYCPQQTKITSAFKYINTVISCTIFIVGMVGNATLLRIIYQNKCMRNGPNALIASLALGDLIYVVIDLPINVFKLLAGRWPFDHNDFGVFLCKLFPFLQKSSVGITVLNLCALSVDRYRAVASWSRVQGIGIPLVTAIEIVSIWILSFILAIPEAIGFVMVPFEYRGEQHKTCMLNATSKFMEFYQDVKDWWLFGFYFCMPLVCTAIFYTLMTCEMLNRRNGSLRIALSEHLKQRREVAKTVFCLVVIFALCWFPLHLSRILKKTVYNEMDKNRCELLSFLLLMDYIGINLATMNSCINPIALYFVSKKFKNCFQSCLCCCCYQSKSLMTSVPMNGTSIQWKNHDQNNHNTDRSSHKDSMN

Cytochrome P450 3A4 [6] = biological target: T2, Cytochrome P450 3A4; experiment: Drug metabolism assessed as human recombinant CYP3A4-mediated formation of 4-(1,1,1,3,3,3-hexafluoro-2-hydroxypropan-2-yl)-N-(6-(2-hydroxyethoxy)-5-(2-methoxyphenoxy)-2,2'-bipyrimidin-4-yl)benzenesulfonamide at 5 uM in presence of NADPH after 30 mins by LC-MS/MS analysis; assay type: ADME; settings: recombinant enzyme, 0.5 h; method in brief: as §1
Cytochrome P450 3A4 [7] = biological target: T2, Cytochrome P450 3A4; experiment: Drug metabolism assessed as human recombinant CYP3A4-mediated formation of 4-(1,1,1,3,3,3-hexafluoro-2-methoxypropan-2-yl)-N-(6-(2-hydroxyethoxy)-5-(2-hydroxyphenoxy)-2,2'-bipyrimidin-4-yl)benzenesulfonamide at 5 uM in presence of NADPH after 30 mins by LC-MS/MS analysis; assay type: ADME; settings: recombinant enzyme, 0.5 h; method in brief: as §1
[8] = Drug metabolism in human liver microsomes assessed as formation of 4-(1,1,1,3,3,3-hexafluoro-2-hydroxypropan-2-yl)-N-(6-(2-hydroxyethoxy)-5-(2-methoxyphenoxy)-2,2'-bipyrimidin-4-yl)benzenesulfonamide at 5 uM in presence of NADPH after 30 mins by LC-MS/MS analysis; assay type: ADME; settings: 0.5 h; method in brief: as §1
[9] = Drug metabolism in human liver microsomes assessed as formation of 4-(1,1,1,3,3,3-hexafluoro-2-methoxypropan-2-yl)-N-(6-(2-hydroxyethoxy)-5-(2-hydroxyphenoxy)-2,2'-bipyrimidin-4-yl)benzenesulfonamide at 5 uM in presence of NADPH after 30 mins by LC-MS/MS analysis; assay type: ADME; settings: 0.5 h; method in brief: as §1

Chain of Cytochrome P450 2D6 (P10635 whole entry): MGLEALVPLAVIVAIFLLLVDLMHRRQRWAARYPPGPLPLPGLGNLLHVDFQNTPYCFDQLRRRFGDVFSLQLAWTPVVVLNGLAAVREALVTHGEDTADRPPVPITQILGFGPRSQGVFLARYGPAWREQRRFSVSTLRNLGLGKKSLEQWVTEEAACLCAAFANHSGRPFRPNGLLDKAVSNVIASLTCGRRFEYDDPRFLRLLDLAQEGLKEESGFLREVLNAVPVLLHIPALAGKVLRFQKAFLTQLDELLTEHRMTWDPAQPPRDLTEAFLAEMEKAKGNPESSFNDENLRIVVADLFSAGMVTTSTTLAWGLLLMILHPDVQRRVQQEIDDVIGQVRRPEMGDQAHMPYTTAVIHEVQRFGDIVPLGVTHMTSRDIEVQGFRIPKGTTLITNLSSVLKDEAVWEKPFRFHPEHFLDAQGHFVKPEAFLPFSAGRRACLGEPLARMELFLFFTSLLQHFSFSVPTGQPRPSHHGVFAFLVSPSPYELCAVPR

Stability (Cytochrome P450 2D6) | inhibition [1] | Drug metabolism [2] | Drug metabolism [3] | Drug metabolism (Cytochrome P450 3A4 [4]) | Drug metabolism (Cytochrome P450 3A4 [5]) | IC50 (Endothelin-1 receptor) | Drug metabolism (Cytochrome P450 3A4 [6]) | Drug metabolism (Cytochrome P450 3A4 [7]) | Drug metabolism [8] | Drug metabolism [9] | Structure (SMILES)
> 99% | 8% | Metabolite_Detected | Metabolite_Detected | Metabolite_Detected | Metabolite_Detected | 0.0754 µM |  |  |  |  | COc1ccccc1Oc1c(NS(=O)(=O)c2ccc(C(F)(C(F)(F)F)C(F)(F)F)cc2)nc(-c2ncccn2)nc1OCCO
> 99% | 11% |  |  |  |  | 693 µM | Metabolite_Detected | Metabolite_Detected | Metabolite_Detected | Metabolite_Detected | COc1ccccc1Oc1c(NS(=O)(=O)c2ccc(C(OC)(C(F)(F)F)C(F)(F)F)cc2)nc(-c2ncccn2)nc1OCCO
